Source: PubChem BioAssay
This is a sample that favours compounds with a hit; in the whole collection about 2.3% have one here.
TRPC6 activator: mouse TRPC6 channel activation | Q61143 | HEK293-TRPC6 membrane potential dye fluorescence; stronger effect = higher value | B-score at 10 µM | actives 0.13% (n = 310,000) | AID 2550;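 active = B-score of the integrated fluorescence ratio above library mean plus 3 SD, and starting fluorescence ratio within library mean plus 5 SD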;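 note: higher score means more depolarization so channel activation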
TRPC4 PAM: allosteric potentiators of mouse TRPC4 channel. Q9QUQ5. HEK293 TRPC4beta/mu-opioid, DAMGO EC20, Fluo-4 Ca2+ flux; stronger effect = higher value. B-score at 10 µM. actives 0.42% (n = 310,000);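 active = B-score of calcium response area above 5 SD of library B-scores, with initial fluorescence ratio within 5 SD of library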
Target sequence (Q9QUQ5 whole entry, looked up): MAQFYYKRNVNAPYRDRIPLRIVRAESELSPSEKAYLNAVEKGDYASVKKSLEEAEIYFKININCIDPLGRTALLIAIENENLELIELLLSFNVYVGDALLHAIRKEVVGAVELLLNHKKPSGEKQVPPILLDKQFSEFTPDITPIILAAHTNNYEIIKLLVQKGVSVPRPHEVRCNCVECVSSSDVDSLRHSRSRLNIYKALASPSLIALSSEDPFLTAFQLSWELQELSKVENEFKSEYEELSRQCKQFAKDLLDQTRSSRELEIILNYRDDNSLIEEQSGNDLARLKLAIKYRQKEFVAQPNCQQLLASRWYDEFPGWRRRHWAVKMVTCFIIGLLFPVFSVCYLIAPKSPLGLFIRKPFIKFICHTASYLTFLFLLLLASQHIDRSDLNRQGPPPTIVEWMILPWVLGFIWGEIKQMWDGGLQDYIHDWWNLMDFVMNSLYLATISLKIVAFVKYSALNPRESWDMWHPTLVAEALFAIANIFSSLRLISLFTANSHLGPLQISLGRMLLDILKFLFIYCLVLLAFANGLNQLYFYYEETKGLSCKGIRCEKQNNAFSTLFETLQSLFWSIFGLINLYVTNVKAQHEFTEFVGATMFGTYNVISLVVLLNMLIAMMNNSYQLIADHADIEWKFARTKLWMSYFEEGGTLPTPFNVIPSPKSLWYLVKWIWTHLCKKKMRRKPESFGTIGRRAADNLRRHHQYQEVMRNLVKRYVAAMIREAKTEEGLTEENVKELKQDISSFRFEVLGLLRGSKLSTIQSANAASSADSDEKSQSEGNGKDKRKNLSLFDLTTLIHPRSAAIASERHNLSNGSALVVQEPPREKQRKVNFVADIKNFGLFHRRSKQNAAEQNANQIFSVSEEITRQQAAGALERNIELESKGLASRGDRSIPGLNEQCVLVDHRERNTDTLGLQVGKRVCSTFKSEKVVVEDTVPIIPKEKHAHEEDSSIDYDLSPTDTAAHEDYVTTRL
TRPC4 inh: TRPC4 (mouse) channel inhibition; Q9QUQ5; HEK293 TRPC4beta/mu-opioid, DAMGO-evoked Fluo4 calcium flux; stronger effect = lower value; B-score at 10 µM; actives 0.39% (n = 300,000); AID 2247;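 active = B-score over 3 SD under the library average, no early fluorescence shift, positive overall ratio signal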
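Material: HEK293 cells with stable TRPC4beta plus mu-opioid receptor expression / Probe or stimulus: DAMGO in two steps, submaximal then maximal / Compound: single concentration per test compound / Technique: kinetic Fluo4 fluorescence imaging of calcium influx / Read-out: per-well B score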
TRPC6 inh: inhibitors of mouse TRPC6 channel. B-score at 10 µM. AID 2553. Q61143. HEK293-TRPC6, membrane potential dye, ACh-evoked depolarization; stronger effect = lower value. actives 1.1% (n = 310,000);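 active = B-score under library mean minus 3 SD, initial fluorescence not abnormally high, positive integrated signal ratio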;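 note: B-score derived from integrated fluorescence ratio over the kinetic read; more negative B-score means stronger inhibition of depolarization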
TRPC4 act: TRPC4 (mouse) channel activation. Q9QUQ5. HEK293 TRPC4beta/mu-opioid, Fluo4 calcium fluorescence; stronger effect = higher value. B-score at 10 µM. actives 0.49% (n = 310,000);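 active = B-score above 5 SD of library B-scores, and initial fluorescence ratio not above library mean plus 5 SD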;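 note: positive B-score marks a calcium rise read as TRPC4 activation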
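Material: TRPC4beta and mu-opioid receptor HEK293 stable cells | Incubation: 45 min room-temperature Fluo4 loading, 110 s read | Detection: Kinetic Fluo4 calcium fluorescence | Measure: Integrated baseline-normalised fluorescence ratio, converted to per-well B score | Benchmarks: Low control buffer alone, high control maximal DAMGO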
TRPC4 spec 2: second check of whether TRPC6 inhibitors also affect mouse TRPC4 | inhibition, % at 10 µM | actives 42% (n = 920) | HEK293 TRPC4/MOR, membrane potential dye fluorescence; channel activated by saturating DAMGO dose | shares compounds with TRPC6 inh;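 active = compounds whose fluorescence signal differed from control wells by over 3 SD, either direction, in both duplicate plates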
TRPC4 spec: selectivity of TRPC6 inhibitors: effect on mouse TRPC4; activity change, negative = inhibition, % at 10 µM; shares compounds with TRPC6 inh; actives 61% (n = 920); HEK293 TRPC4/mu-opioid, membrane potential fluorescence;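 active = rise or fall in signal beyond 3 SD of buffer-only wells in both replicate plates, either sign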;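 note: integrated kinetic ratio of fluorescence range over baseline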
HEK293 MPD ctr 2-1: parental HEK293 nonspecific activity of TRPC6 inhibitors, second screen | shares compounds with TRPC6 inh | parental HEK293 membrane potential dye fluorescence; maximal acetylcholine challenge after compound addition | signal change vs control, % at 10 µM | actives 31% (n = 920) | AID 2779;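 active = membrane potential signal moving either way by over 3 SD of the maximum-effect control, in both duplicate plates, meaning non-specific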
HEK293 MPD ctr-1: checks TRPC6 inhibitor effects in parental HEK293 cells; AID 2780; membrane potential signal change, % at 10 µM; actives 60% (n = 920); parental HEK293 membrane potential dye fluorescence; shares compounds with TRPC6 inh;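 active = membrane potential signal shifting up or down by more than 3 SD of buffer-only wells, on both duplicate plates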
HEK293 MPD ctr-2: checks TRPC6 modulator effects in parental HEK293 cells; AID 488924; membrane potential signal change, % at 10 µM; shares compounds with TRPC6 inh; membrane potential dye fluorescence; actives 51% (n = 2,400);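 active = membrane potential signal moves up or down beyond 5 SD from buffer-only wells, on both duplicate plates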
HEK293 MPD ctr 2-2: second check of TRPC6 modulator effects in parental HEK293 cells. inhibition, % at 10 µM. actives 14% (n = 2,400). membrane potential dye fluorescence; after compound, maximal acetylcholine stimulation. shares compounds with TRPC6 inh;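 active = membrane potential signal drops by more than 5 SD from the mean control signal, in both duplicate plates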
TRPC4 ctr mod: mouse TRPC4 off-target activity of TRPC6 modulators. shares compounds with TRPC6 inh. HEK293 TRPC4/mu-opioid, membrane potential fluorescence. percent change from control (negative = decrease, positive = increase), % at 10 µM. actives 69% (n = 2,400);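 active = membrane potential signal moved up or down beyond 5 SD of buffer control wells, in both duplicate plates, actives on both sides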
TRPC4 ctr inh 2: second check of whether TRPC6 modulators also affect mouse TRPC4 | HEK293 TRPC4/mu-opioid, membrane potential dye fluorescence; stimulated with maximal-effect DAMGO | actives 55% (n = 2,400) | inhibition, % at 10 µM | shares compounds with TRPC6 inh;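 active = drop in membrane potential signal beyond 5 SD of the control wells in both duplicate plates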;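 note: TRPC4 counter screen for TRPC6 hits run under conditions tuned for TRPC6 not TRPC4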
TRPC6 inh conf: confirmation of mouse TRPC6 inhibitors; actives 43% (n = 3,300); inhibition, % at 10 µM; HEK293-TRPC6, membrane potential dye, ACh-evoked depolarization; AID 488960; shares compounds with TRPC6 inh;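 active = fluorescence ratio falls more than 5 SD below the full-stimulation control mean, in both duplicate runs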;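 note: integrated fluorescence ratio of peak minus minimum over baseline after agonist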
TRPC6 act confirm: confirmation of mouse TRPC6 activators; actives 11% (n = 2,800); AID 488961; HEK293-TRPC6 membrane potential dye fluorescence, FDSS; activation, % at 10 µM; shares compounds with TRPC6 inh;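 active = ratio signal rise beyond 5 SD above unstimulated control wells' mean, seen in both duplicate runs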
Large screens that a line does not name were inactive (follow-up assays come after a bar, where shown).

CC(C)C(C)NC(=O)COC(=O)/C=C/c1ccc(S(=O)(=O)N2CCc3ccccc32)cc1 (stereo not drawn)	none
Cc1ccc(C2C3=C(NCCN=C3c3ccccc3)C(=O)N2c2ccccc2)cc1 (stereo not drawn)	TRPC6 inh -6.6 | TRPC4 spec 2 16% | TRPC4 spec 18% | HEK293 MPD ctr 2-1 inactive | HEK293 MPD ctr-1 1.3% | TRPC6 inh conf 75% | TRPC6 act confirm inactive
COCCNC(=O)c1cc2c(=O)n3cccc(C)c3nc2n(Cc2ccncc2)c1=N	TRPC6 inh -11 | TRPC4 spec 2 78% | TRPC4 spec -11% | HEK293 MPD ctr 2-1 -118% | HEK293 MPD ctr-1 -230% | TRPC6 inh conf inactive | TRPC6 act confirm inactive
CCCn1c2ccccc2c2cnn(CC(=O)NCCCN3CCN(c4ccccc4)CC3)c(=O)c21	TRPC6 inh -5.3 | HEK293 MPD ctr-2 134% | HEK293 MPD ctr 2-2 inactive | TRPC4 ctr mod 8.0% | TRPC4 ctr inh 2 74% | TRPC6 inh conf inactive
COc1ccccc1N1CC(O)=C(c2nc3ccccc3c(=O)[nH]2)C1=N	TRPC6 inh -5 | HEK293 MPD ctr-2 inactive | HEK293 MPD ctr 2-2 inactive | TRPC4 ctr mod 9.0% | TRPC4 ctr inh 2 inactive | TRPC6 inh conf inactive
CCCCCCCCn1c2c(c(=N)c3ccccc31)CCC2	none
COc1cccc2c1cc1c(=O)n(CC(=O)N3CCC(C)CC3)nc(C)n12	none
COc1ccc(OC)c(CN2CCC(CO)(CCOc3ccccc3)CC2)c1	none
Cc1c(S(=O)(=O)N(C)C2CCCCC2)c(=O)n(C)c(=O)n1C	none
COc1ccc(CNC(C)C23CC4CC(CC(C4)C2)C3)c(OC)c1OC (stereo not drawn)	TRPC6 inh -8.05 | TRPC4 spec 2 inactive | TRPC4 spec 35.4% | HEK293 MPD ctr 2-1 inactive | HEK293 MPD ctr-1 18.6% | TRPC6 inh conf 95.8%
O=[N+]([O-])c1ccc(-c2ccc(/C=N/n3cnnc3)o2)c(Br)c1	none
COc1cc(Nc2c3c(nc4ccccc24)CCCC3)cc(OC)c1OC	TRPC6 inh -6.1 | HEK293 MPD ctr-2 -96% | HEK293 MPD ctr 2-2 inactive | TRPC4 ctr mod -20% | TRPC4 ctr inh 2 38% | TRPC6 inh conf inactive | TRPC6 act confirm inactive
Cc1cc(C)n(-c2nc(NCCC(C)C)c3c4c(sc3n2)COC(C)(C)C4)n1	none
Cc1cc(-c2ccc(C)c(S(=O)(=O)NCCCN3CCN(c4ccccc4)CC3)c2)on1	none
COc1cc(C)c(/C=C(\C#N)C(=O)Nc2ccc(C)cc2)cc1C(C)C	none
COc1ccccc1NC(=O)Nc1cc(F)ccc1F	none
Cc1sc2c3ccsc3ccc2[n+]1C	TRPC6 inh -8.6 | HEK293 MPD ctr-2 -292% | HEK293 MPD ctr 2-2 71% | TRPC4 ctr mod -50% | TRPC4 ctr inh 2 58% | TRPC6 inh conf 68% | TRPC6 act confirm inactive
COc1cc2nc(N3CCNCC3)nc(N)c2cc1OC	TRPC6 inh -11 | HEK293 MPD ctr-2 -246% | HEK293 MPD ctr 2-2 92% | TRPC4 ctr mod -38% | TRPC4 ctr inh 2 53% | TRPC6 inh conf 64% | TRPC6 act confirm inactive
COc1cc2nc(N(CCCN(C)C)C(=O)c3ccc(S(=O)(=O)N4CCc5ccccc54)cc3)sc2cc1OC	none
CCCCNC(=O)C1CCCN(S(=O)(=O)c2c(C)noc2/C=C/c2cccs2)C1 (stereo not drawn)	none
CCOC(=O)N1CCN(C(=O)c2cc3cc(F)ccc3[nH]2)CC1	none
O=C(c1ccc(COc2ccccc2Cl)o1)N1CCCC1	none
COc1ccc(OC)c2c(C)cc(N3CCN(C(=O)c4ccc(F)cc4)CC3)nc12	TRPC6 inh -5.65 | HEK293 MPD ctr-2 -243.5% | HEK293 MPD ctr 2-2 inactive | TRPC4 ctr mod -44.5% | TRPC4 ctr inh 2 42.0% | TRPC6 inh conf inactive | TRPC6 act confirm inactive
O=C(Nc1nc(=S)ss1)c1ccc(Cl)cc1Cl	TRPC6 inh -7.1 | HEK293 MPD ctr-2 inactive | HEK293 MPD ctr 2-2 inactive | TRPC4 ctr mod inactive | TRPC4 ctr inh 2 inactive | TRPC6 inh conf inactive | TRPC6 act confirm inactive
O=C(/C=C/NNC(=O)c1ccccc1)c1ccccc1	TRPC6 inh -6.2 | HEK293 MPD ctr-2 inactive | HEK293 MPD ctr 2-2 inactive | TRPC4 ctr mod inactive | TRPC4 ctr inh 2 inactive | TRPC6 inh conf inactive | TRPC6 act confirm inactive
COc1ccccc1NC(=O)Nc1cnccn1	none
Cc1nc2sccn2c(=O)c1S(=O)(=O)Nc1cccc(Cl)c1C	none
CCOC(=O)C1CCCN(C(=O)c2sc3nc(C)nc(N(CC)CC)c3c2C)C1 (stereo not drawn)	TRPC6 inh -5.2 | HEK293 MPD ctr-2 110% | HEK293 MPD ctr 2-2 inactive | TRPC4 ctr mod 22% | TRPC4 ctr inh 2 36% | TRPC6 inh conf 38%
NCCCC(=O)N1c2ccccc2Sc2ccc(Cl)cc21	TRPC6 inh -5.28 | HEK293 MPD ctr-2 inactive | HEK293 MPD ctr 2-2 inactive | TRPC4 ctr mod inactive | TRPC4 ctr inh 2 54.0% | TRPC6 inh conf 64.0% | TRPC6 act confirm inactive
